Screening results (PubChem)
Sampled rows, rich in hits. Any-hit rate of the full collection: about 3.5%.
MrgX1 antagonist: human MrgX1 receptor antagonism, primary screen. AID 588676. 310,000 compounds, 1.3% hits. Q96LB2. B-score at 10 µM. MRGX1-HEK293 calcium flux, Fluo-4, BAM8-22 antagonism; stronger effect = lower value;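 active = calcium-response B-score plate-corrected more than 3 library SD below zero, starting fluorescence within 5 deviations, no agonist response on first addition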;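 also: peak minus trough fluorescence over baseline after final BAM8-22 challenge near maximal dose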
Target sequence (Q96LB2 whole entry, looked up): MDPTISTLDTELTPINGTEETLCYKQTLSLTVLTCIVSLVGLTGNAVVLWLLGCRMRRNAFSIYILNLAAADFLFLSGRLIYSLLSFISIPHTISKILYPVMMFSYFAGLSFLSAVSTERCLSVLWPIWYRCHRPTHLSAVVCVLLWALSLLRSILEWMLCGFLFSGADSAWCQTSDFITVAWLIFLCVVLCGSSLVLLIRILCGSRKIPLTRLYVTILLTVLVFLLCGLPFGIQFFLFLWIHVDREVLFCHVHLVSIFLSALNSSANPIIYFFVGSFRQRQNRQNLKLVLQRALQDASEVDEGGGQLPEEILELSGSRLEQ
MrgX1 PAM: human MrgX1 positive allosteric modulation, primary screen; Q96LB2; MrgX1-HEK293, Fluo-4 calcium flux, FDSS; stronger effect = higher value; B-score at 10 µM; 310,000 compounds, 0.63% hits;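 active = plate-corrected calcium response at least 3 library SD above typical, normal starting fluorescence, not activating the receptor alone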;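 also: compound read alongside a low EC10 to EC30 dose of BAM8-22 agonist; peak minus trough fluorescence over baseline measured at the second addition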
MrgX1 agonist: activates human MrgX1 receptor signaling. Q96LB2. MrgX1-HEK293 cells, Fluo-4 calcium fluorescence, agonist mode; stronger effect = higher value. B-score at 10 µM. 310,000 compounds, 0.44% hits;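 active = calcium response B-score plate-corrected fluorescence ratio at least 3 library SD, with starting fluorescence B-score inside 5 SD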
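Material: HEK293 cells stably expressing human MrgX1 receptor | Quantity: 15,000 cells per well | Times: Cells plated overnight, dye loaded 0.5 h 37 °C, 0.5 h room temperature | Measured by: Kinetic Fluo-4 NW fluorescence of intracellular calcium | Control set: Positive and negative controls per plate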
RGS4 block: inhibitors of human RGS4; HEK293 M3R/RGS4 inducible, Fluo-4 calcium flux; stronger effect = higher value; triggered by carbachol at its EC20; B-score at 10 µM; 310,000 compounds, 0.45% hits;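 active = B-score, a plate-corrected calcium signal, over three deviations above library mean, with baseline fluorescence within five deviations of library mean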;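 also: RGS4 expression induced by doxycycline in cells with stable M3 receptor; B-score is computed from the integrated fluorescence ratio over baseline after carbachol; higher B-score means a larger calcium signal and so more RGS4 inhibition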
Target sequence (P49798 whole entry, looked up): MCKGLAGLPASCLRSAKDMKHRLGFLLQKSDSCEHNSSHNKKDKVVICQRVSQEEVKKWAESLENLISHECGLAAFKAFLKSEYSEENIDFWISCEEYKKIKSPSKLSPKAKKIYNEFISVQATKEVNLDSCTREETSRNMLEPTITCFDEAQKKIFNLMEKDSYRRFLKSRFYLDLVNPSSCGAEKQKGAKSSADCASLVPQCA
RGS4 pot: potentiators or activators of RGS4; B-score at 10 µM; 310,000 compounds, 0.92% hits; AID 463111; HEK293 M3R/inducible RGS4, carbachol calcium flux Fluo4; stronger effect = lower value;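 active = B-score of the integrated calcium signal more than 4 SD below the library mean, with starting fluorescence not abnormally high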;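 also: negative B-score means reduced calcium response which marks RGS4 activation or potentiation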
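System: HEK293 FlpIn-TREx cells, stable M3R, doxycycline-inducible RGS4. Timing: overnight RGS4 induction, 30 min dye load 37 °C, 20 min compound RT. Also added: carbachol, ECmax concentration. Measured by: Fluo4 fluorescence kinetic imaging of calcium. Evaluation: integrated calcium ratio converted to B score.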
MrgX1 ant reconf: human MrgX1 receptor antagonism, re-confirmation screen | shares compounds with MrgX1 antagonist | MrgX1-HEK293, BAM8-22 calcium flux, Fluo-4; stronger effect = lower value | remaining BAM8-22 calcium response % of control (stronger effect = lower value), % at 10 µM | 2,300 compounds, 19% hits | AID 602420;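 active = remaining agonist calcium response no higher than 100% minus 3 SD of agonist-only control wells, with starting fluorescence near control levels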;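 also: agonist BAM8-22 given at a near maximal EC90 to ECmax level; peak minus minimum fluorescence divided by baseline after agonist addition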
HEK293 Ca flux: counter-screen for MrgX1 antagonists: effect in parental HEK293 cells. shares compounds with MrgX1 antagonist. Fluo-4 calcium fluorescence, FDSS. fluorescence ratio F(max-min)/F0 at 10 µM. 4,000 compounds, 2% hits. AID 624111;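 active = duplicate-averaged calcium fluorescence ratio at least three times the standard deviation of buffer wells, a nonspecific response in parental cells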
HEK293 Ca counter: MrgX1 allosteric activator counter-screen hit in parental HEK293 cells; 4,000 compounds, 0.4% hits; fluorescence ratio F(max-min)/F0 at 10 µM; parental HEK293 calcium flux, Fluo-4 fluorescence ratio; stronger effect = higher value; shares compounds with MrgX1 antagonist;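 active = calcium fluorescence ratio, averaged over duplicates, at least 3 SD of the buffer-well ratio, meaning a nonspecific response in receptor-free cells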;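 also: untransfected parental HEK293 lacking MrgX1 used as counterscreen for MrgX1 allosteric activators; fluorescence change taken during the second addition on a kinetic imager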
HEK293 Ca cntr2: activity in parental HEK293 cells lacking MrgX1 receptor. shares compounds with MrgX1 antagonist. Fluo-4 calcium fluorescence (FDSS); stronger effect = higher value. fluorescence ratio F(max-min)/F0 at 10 µM. 4,000 compounds, 8.7% hits. AID 624115;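 active = calcium fluorescence ratio at least three times the spread of buffer wells, meaning a non-specific response in parental cells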
Large screens that a line does not name were inactive (follow-up assays come after a bar, where shown); ! = not confirmed by another sample.

CCc1nc2nc(C)c(NS(=O)(=O)c3ccc(Cl)s3)c(=O)n2[nH]1	none
CCS(=O)(=O)CCSc1nc2ccccc2s1	none
O=C1O/C(=C/C(=O)N2CCOCC2)c2ccccc21	none
Nc1ncnc2c1ncn2[C@@H]1O[C@H](CO)C[C@@H]1O	none
COCC(=O)OCC(=O)Nc1ccccc1-c1ccccc1	none
COCCNC(=O)C1CC2Cn3c(nc4cc(Cl)c(Cl)cc43)C2N1C (stereo not drawn)	MrgX1 antagonist -5.54 | MrgX1 ant reconf inactive | HEK293 Ca flux inactive | HEK293 Ca counter inactive | HEK293 Ca cntr2 inactive
O=C(c1cnn2c(C(F)F)cc(-c3ccccc3)nc12)N1CCc2ccccc21	MrgX1 antagonist -4.7 | MrgX1 ant reconf inactive | HEK293 Ca flux inactive | HEK293 Ca counter inactive | HEK293 Ca cntr2 inactive
CCOC(=O)c1cc(-c2ccco2)nn1-c1ccc(C)cc1	none
CCn1ncc(/C=C/C(=O)NCc2cnn(C)c2C)c1C	none
CCNc1ccc(C(=O)OCC)cc1NC(=O)c1cccc(N(C)C)c1	none
Cc1cc(C(=O)COc2ccccc2C(N)=O)c(C)n1CC1CCCO1 (stereo not drawn)	MrgX1 antagonist -4.7 | MrgX1 ant reconf 71% | HEK293 Ca flux inactive | HEK293 Ca counter inactive | HEK293 Ca cntr2 inactive
O=C1CC[C@@H](C(=O)O)N1	none (no result: RGS4 block, RGS4 pot)
O=C(O)CSc1nnc(-c2cccc(S(=O)(=O)N3CCOCC3)c2)n1-c1cccc(Cl)c1	none
Cc1nc(Cl)c(C#N)cc1-c1ccccc1	none
CN(C)C1C(=O)c2ccccc2C1=O	MrgX1 antagonist -5 | MrgX1 ant reconf inactive | HEK293 Ca flux inactive | HEK293 Ca counter inactive | HEK293 Ca cntr2 inactive
CCOC(=O)CNC(=O)CSc1ncnc2c1cnn2-c1ccccc1	MrgX1 antagonist -6.1 | MrgX1 ant reconf inactive | HEK293 Ca flux inactive | HEK293 Ca counter inactive | HEK293 Ca cntr2 inactive
O=C1c2ccccc2-c2c1cccc2C(=O)N1CCCCC1	none
Cc1ccc(-n2ncc3c(N4CCC(C(N)=O)CC4)ncnc32)c(C)c1	MrgX1 antagonist -10 | MrgX1 ant reconf inactive | HEK293 Ca flux inactive | HEK293 Ca counter inactive | HEK293 Ca cntr2 inactive
O=C(O)CCSc1ccc2ccccc2n1	MrgX1 antagonist -6.7! | MrgX1 ant reconf inactive | HEK293 Ca flux inactive | HEK293 Ca counter inactive | HEK293 Ca cntr2 inactive
CS(=O)(=O)c1ccc(CNC(=O)C2(C(F)(F)F)C/C(=C/CCO)CCCO2)cc1 (stereo not drawn)	MrgX1 antagonist -4.8 | MrgX1 ant reconf inactive | HEK293 Ca flux inactive | HEK293 Ca counter inactive | HEK293 Ca cntr2 inactive
Cc1ccnc(N2CCC(C(=O)Nc3cccc(C(F)(F)F)c3)CC2)n1	MrgX1 antagonist -4.8 | MrgX1 ant reconf inactive | HEK293 Ca flux inactive | HEK293 Ca counter inactive | HEK293 Ca cntr2 inactive
Cc1csc(N/N=C/c2ccccc2F)n1	none
CCOC(=O)N1CCN(C(=O)Cc2ccccc2OC)CC1	none
O=C(NC1CC1)C1CCN(S(=O)(=O)c2cc(Cl)ccc2Cl)CC1	MrgX1 antagonist -5.4 | MrgX1 ant reconf inactive | HEK293 Ca flux inactive | HEK293 Ca counter inactive | HEK293 Ca cntr2 inactive
O=C(CCN1CCC(c2ccccc2)C1)c1ccccc1 (stereo not drawn)	MrgX1 antagonist -5.2 | MrgX1 ant reconf inactive | HEK293 Ca flux inactive | HEK293 Ca counter inactive | HEK293 Ca cntr2 inactive
CCn1c(/C=C/c2c(C)[nH]c3ccccc23)nc2ccccc2c1=O	MrgX1 antagonist -5.28 | MrgX1 ant reconf inactive | HEK293 Ca flux inactive | HEK293 Ca counter inactive | HEK293 Ca cntr2 inactive
Cc1cccc(C)c1NC(=S)N(CCCN1CCOCC1)Cc1cccnc1	MrgX1 antagonist -4.89 | MrgX1 ant reconf inactive | HEK293 Ca flux inactive | HEK293 Ca counter inactive | HEK293 Ca cntr2 inactive
CCOC(=O)N1CCC(=NNC(=O)NC2CCCCC2)CC1	MrgX1 antagonist -21 | MrgX1 ant reconf inactive | HEK293 Ca flux inactive | HEK293 Ca counter inactive | HEK293 Ca cntr2 inactive
S=C(Nc1ccc(-c2nc3ccccc3[nH]2)cc1)Nc1cccnc1	none
CCc1noc(C)c1C(=O)N1CCCC1	MrgX1 antagonist -4.66 | MrgX1 ant reconf 78.0% | HEK293 Ca flux inactive | HEK293 Ca counter inactive | HEK293 Ca cntr2 inactive
COC(=O)CC1COc2ccccc2N1C(=O)c1ccc(OC)cc1 (stereo not drawn)	none
Cc1oc(C(C)(C)C)cc1C(=O)N1CCCC1C(=O)O (stereo not drawn)	none
O=C1C(C=NCc2ccco2)=C(O)c2ccccc21	MrgX1 antagonist -8.6 | MrgX1 ant reconf inactive | HEK293 Ca flux inactive | HEK293 Ca counter inactive | HEK293 Ca cntr2 inactive
Cc1c(N(C)C(=O)COc2ccc3ccccc3c2)c(=O)n(-c2ccccc2)n1C	none
Cc1ccc(CNC(=O)c2ccc(OCC(C)C)cc2)n1C	none
COc1ccccc1NS(=O)(=O)c1ccc(-c2cnc(C3CC3)o2)cc1	MrgX1 antagonist -5.18 | MrgX1 ant reconf inactive | HEK293 Ca flux inactive | HEK293 Ca counter inactive | HEK293 Ca cntr2 inactive
CN(C)S(=O)(=O)c1ccc(C(=O)Nc2ccc(S(=O)(=O)NC3=NCCCCC3)cc2)cc1	MrgX1 antagonist -7.5 | MrgX1 ant reconf inactive | HEK293 Ca flux inactive | HEK293 Ca counter inactive | HEK293 Ca cntr2 inactive
Cc1ccc(C(=O)NCc2ccco2)cc1	MrgX1 antagonist -5.3 | MrgX1 ant reconf inactive | HEK293 Ca flux inactive | HEK293 Ca counter inactive | HEK293 Ca cntr2 inactive
Cc1cccc(N(C)S(=O)(=O)c2c(C)[nH]c(C)c2C(=O)N2CCCC2)c1	none
Cc1cccc(-n2ncc3c(NC(C)C)ncnc32)c1	none
CC1CC(OC(=O)CN2CCCCC2)CC(C)(C)C1 (stereo not drawn)	none
CCOC(=O)CCc1c(C)nc2cc(-c3ccc(Cl)cc3)[nH]n2c1=O	MrgX1 antagonist -6 | MrgX1 ant reconf inactive | HEK293 Ca flux inactive | HEK293 Ca counter inactive | HEK293 Ca cntr2 inactive
